The source made the active and inactive calls. No cut-off for these calls is given here.
What was measured:
[1] = tested on: Rattus norvegicus; assay: Bradycardic activity was evaluated in an anesthetized rat model as percent heart rate(beats/min) reduction 20 min after iv injection of 5 mg/kg; format: functional
In short: (§1)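 Male Chbb:THOM rats, 200-250 g, anesthetized with pentobarbital sodium 50 mg/kg ip, with the trachea cannulated and artificial respiration given. Heart rate was recorded continuously by an ECG-triggered beat-to-beat tachograph before and at 5 and 20 min after a single iv injection of 5 mg/kg. Values are % change from pre-dose, reported ± SEM.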

[2] = tested on: Rattus norvegicus; assay: Bradycardic activity was evaluated in an anesthetized rat model as percent heart rate(beats/min) reduction 5 min after iv injection of 5 mg/kg; format: functional; in short: as §1
[3] = tested on: Rattus norvegicus; assay: Hypotensive activity was evaluated in an anesthetized rat model as percent mean aortic blood pressure(mm hg) reduction 5 min after iv injection of 5 mg/kg; format: functional, Artery
In short: (§2)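 In pentobarbital-anesthetized (50 mg/kg ip), artificially ventilated male Chbb:THOM rats (200-250 g), mean aortic pressure was measured through a carotid artery cannula connected to an electromechanical transducer. Readings were taken before and 5 min after 5 mg/kg iv. Values are % change from baseline, ± SEM.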

[4] = species on record: Rattus norvegicus; assay: Delta HR ratio measured as the ratio of delta HR(20 min)/delta HR (5 min); format: functional
In short: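 Duration-of-action index: the % heart-rate reduction at 20 min divided by that at 5 min after 5 mg/kg iv. Rats were male Chbb:THOM, pentobarbital-anesthetized and ventilated, with heart rate taken from an ECG-triggered tachograph.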

[5] = species on record: Rattus norvegicus; assay: Ratio of heart rate reduction to mean arterial blood pressure reduction; format: functional
In short: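 Selectivity parameter S: the % heart-rate reduction divided by the % mean arterial pressure reduction, both read 5 min after 5 mg/kg iv in anesthetized, ventilated male Chbb:THOM rats. Heart rate came from an ECG-triggered tachograph and pressure from a carotid cannula.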

[6] = tested on: Rattus norvegicus; assay: Bradycardic activity was evaluated in an anesthetized rat model as percent heart rate(beats/min) reduction 20 min after iv injection of 5 mg/kg of the compound; NA=Not active; format: functional, organism-based; parameters: dose 5 mg/kg; in short: as §1
[7] = tested on: Rattus norvegicus; assay: Bradycardic activity was evaluated in an anesthetized rat model as percent heart rate(beats/min) reduction 5 min after iv injection of 5 mg/kg of the compound; NA=Not active; format: functional, organism-based; parameters: dose 5 mg/kg; in short: as §1
[8] = tested on: Rattus norvegicus; assay: Hypotensive activity was evaluated in an anesthetized rat model as percent mean aortic blood pressure(mm hg) reduction 5 min after iv injection of 5 mg/kg of the compound; NA=Not active; format: functional, organism-based; parameters: dose 5 mg/kg; conditions: Artery; in short: as §2

Row | Compound | Delta HR [1] | Delta HR [2] | Delta MAP [3] | Ratio [4] | Selectivity [5] | Delta HR [6] | Delta HR [7] | Delta MAP [8]
1 | COc1cc2c(cc1OC)CC(=O)N(CCCN(C)CCCc1cccs1)CC2 | -19% | -40% | -20% | 0.48 | 2 |  |  | 
2 | COc1cc2c(cc1OC)CC(=O)N(CCCN(C)CCc1coc3ccccc13)CC2 | -39% | -54% | -39% | 0.72 | 1.4 |  |  | 
3 | COc1cc2c(cc1OC)CC(=O)N(CCCN(C)CCCCc1cccs1)CC2 | -24% | -61% | -2% | 0.39 | 2.3 |  |  | 
4 | COc1cc2c(cc1OC)CC(=O)N(CCCN(C)CCc1scnc1C)CC2 |  |  |  |  |  | inactive | inactive | inactive
5 | COc1cc2c(cc1OC)CC(=O)N(CCCN(C)CCc1ccccn1)CC2 | -16% | -15% |  | 1.1 |  |  |  | inactive
6 | COc1cc2c(cc1OC)CC(=O)N(CCCN(C)CCCCn1ccnc1)CC2 |  |  |  |  |  | inactive | inactive | inactive
7 | COc1cc2c(cc1OC)CC(=O)N(CCCN(C)Cc1ccccn1)CC2 |  |  |  |  |  | inactive | inactive | inactive
8 | COc1cc2c(cc1OC)CC(=O)N(CCCN(C)CCc1cccnc1)CC2 | -18% | -12% | -11% | 1.5 | 1.1 |  |  | 
9 | COc1cc2c(cc1OC)CC(=O)N(CCCN(C)CCc1csc3cc(OC)c(OC)cc13)CC2 | -17% | -24% | -17% | 0.71 | 1.4 |  |  | 
10 | COc1cc2c(cc1OC)CC(=O)N(CCCN(C)CCc1csc3cc(OS(C)(=O)=O)ccc13)CC2 | -40% | -50% | -21% | 0.8 | 2.4 |  |  | 
11 | COc1cc2c(cc1OC)CC(=O)N(CCCN(C)CCc1cccs1)CC2 | -16% | -28% | -34% | 0.56 | 0.82 |  |  | 
12 | COc1cc2c(cc1OC)CC(=O)N(CCCN(C)CCc1cc(C)sc1C)CC2 | -40% | -61% | -36% | 0.65 | 1.7 |  |  | 
13 | COc1cc2c(cc1OC)CC(=O)N(CCCN(C)CCc1c[nH]c3ccc(Br)cc13)CC2 | -27% | -33% | -34% | 0.82 | 0.98 |  |  | 
14 | COc1cc2c(cc1OC)CC(=O)N(CCCN(C)CCCc1c[nH]c3ccccc13)CC2 | -47% | -62% | -34% | 0.76 | 1.8 |  |  | 
15 | COc1cc2c(cc1OC)CC(=O)N(CCCN(C)CCc1coc3cccc(OC)c13)CC2 | -14% | -31% | -8% | 0.45 | 3.9 |  |  | 
16 | COc1cc2c(cc1OC)CC(=O)N(CCCN(C)CCc1csc3c1CCCC3)CC2 | -55% | -69% | -43% | 0.8 | 1.6 |  |  | 
17 | COc1cc2c(cc1OC)CC(=O)N(CCCN(C)CCc1csc3cc(O)ccc13)CC2 | -37% | -50% | -29% | 0.74 | 1.7 |  |  | 
18 | COc1cc2c(cc1OC)CC(=O)N(CCCN(C)CCc1c[nH]c3ccc(O)cc13)CC2 | -24% | -49% | -27% | 0.49 | 1.8 |  |  | 
19 | COc1cc2c(cc1OC)CC(=O)N(CCCN(C)CCc1c[nH]c3ccc(OCc4ccccc4)cc13)CC2 | -46% | -49% | -45% | 0.93 | 1.1 |  |  | 
20 | COc1cc2c(cc1OC)CC(=O)N(CCCN(C)CCc1csc3ccc(C)cc13)CC2 | -38% | -51% | -36% | 0.75 | 1.4 |  |  | 
21 | COc1cc2c(cc1OC)CC(=O)N(CCCN(C)Cc1c(C)noc1C)CC2 | -14% | -5% |  | 2.8 |  |  |  | inactive

Row | Compound | Delta HR [1] | Delta HR [2] | Delta MAP [3] | Ratio [4] | Selectivity [5] | Delta HR [6] | Delta HR [7] | Delta MAP [8]
22 | COc1cc2c(cc1OC)CC(=O)N(CCCN(C)CCc1ccsc1)CC2 | -19% | -24% |  | 0.79 |  |  |  | inactive
23 | COc1ccc2c(CCN(C)CCCN3CCc4cc(OC)c(OC)cc4CC3=O)coc2c1 | -34% | -59% | -35% | 0.58 | 1.7 |  |  | 
24 | COc1cc2c(cc1OC)CC(=O)N(CCCN(C)CCc1cncc3cc(OC)c(OC)cc13)CC2 | -5% | -5% |  | 1 |  |  |  | inactive
25 | COc1ccc2[nH]cc(CCN(C)CCCN3CCc4cc(OC)c(OC)cc4CC3=O)c2c1 | -29% | -32% | -18% | 0.92 | 1.8 |  |  | 
26 | COc1cc2c(cc1OC)CC(=O)N(CCCN(C)CCCc1ccco1)CC2 | -18% | -19% | -61% | 0.95 | 0.31 |  |  | 
27 | COc1cc2c(cc1OC)CC(=O)N(CCCN(C)CCCCCCc1cccs1)CC2 | -21% | -53% | -26% | 0.4 | 2 |  |  | 
28 | COc1cc2c(cc1OC)CC(=O)N(CCCN(C)CCCCCc1cccs1)CC2 | -36% | -68% | -15% | 0.53 | 4.4 |  |  | 
29 | COc1cc2c(cc1OC)CC(=O)N(CCCN(C)Cc1csc3ccccc13)CC2 | -7% | -18% | -27% | 0.4 | 0.66 |  |  | 
30 | COc1cc2c(cc1OC)CC(=O)N(CCCN(C)CCc1csc3cccc(OC)c13)CC2 | -24% | -34% | -21% | 0.72 | 1.6 |  |  | 
31 | COc1cc2c(cc1OC)CC(=O)N(CCCN(C)CCc1csc3ccc(Br)cc13)CC2 | -17% | -50% | -41% | 0.34 | 1.2 |  |  | 
32 | COc1cc2c(cc1OC)CC(=O)N(CCCN(C)CCc1ccco1)CC2 | -11% | -12% | -52% | 0.92 | 0.23 |  |  | 
33 | COc1cc2c(cc1OC)CC(=O)N(CCCN(C)CCc1c[nH]c3ccccc13)CC2 | -36% | -50% | -23% | 0.73 | 2.2 |  |  | 
34 | COc1cc2c(cc1OC)CC(=O)N(CCCN(C)CCc1ccncc1)CC2 | -21% | -10% |  | 2.1 |  |  |  | inactive
35 | COc1cc2c(cc1OC)CC(=O)N(CCCN(C)CCCc1csc3ccccc13)CC2 | -45% | -65% | -46% | 0.69 | 1.4 |  |  | 
36 | COc1cc2c(cc1OC)CC(=O)N(CCCN(C)CCc1csc3ccccc13)CC2 | -51% | -66% | -55% | 0.78 | 1.2 |  |  | 
37 | COc1cc2c(cc1OC)CC(=O)N(CCCN(C)CCc1cc3ccccc3o1)CC2 | -45% | -67% | -39% | 0.67 | 1.7 |  |  | 
38 | COc1ccc(CCN(C)CCCN2CCc3cc(OC)c(OC)cc3CC2=O)cc1OC [ZATEBRADINE] | -46% | -56% | -21% | 0.83 | 2.6 |  |  | 
39 | COc1cc2c(cc1OC)CC(=O)N(CCCN(C)CCc1cccn1C)CC2 | -18% | -30% | -18% | 0.59 | 1.7 |  |  | 
40 | COc1cc2c(cc1OC)CC(=O)N(CCCN(C)CCc1cn(C)c3ccccc13)CC2 | -37% | -50% | -22% | 0.74 | 2.3 |  |  | 
41 | COc1cc2c(cc1OC)CC(=O)N(CCCN(C)CCn1cnc3ccccc31)CC2 | -15% | -10% |  | 1.5 |  |  |  | inactive
